Molecules are shown by their SMILES.

Our source for the Activity and Time values is ChEMBL document CHEMBL1157859, “Synthesis of some new pyrimido[2',1':2,3]thiazolo[4,5-b]quinoxaline derivatives as anti-inflammatory and analgesic agents” (2010).

Assay type in all cases: functional
In test [1] the test system is Mus musculus. Nature of the test: Analgesic activity in Swiss albino mouse assessed as protection against acetic acid-induced writhing at 20 mg/kg, po after 3 hrs. For orientation: An intraperitoneal irritant provokes the stretching counted in writhing tests.
For test [2], the system named is Rattus norvegicus. Briefly: Antiinflammatory activity in Sprague-Dawley rat assessed as protection against carrageenan-induced paw edema at 20 mg/kg, po administered 1 hr before carrageenan challenge measured after 1 hr. Put shortly:
(§1)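 Female Sprague–Dawley rats, fasted 18 h, 6 per group. Given 20 mg/kg orally as an aqueous suspension in distilled water, 1 h before 0.1 mL of 1% w/v carrageenan injected subcutaneously into the left hind footpad. Paw volume was read by mercury plethysmometer before injection and hourly for 4 h. Inhibition % = (Ec − Et)/Ec from edema rates; mean ± S.E, n = 6.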
For orientation: Carrageenan injected into the paw causes an acute inflammation.

Test [3] relates to Mus musculus. Nature of the test: Analgesic activity in Swiss mouse at 20 mg/kg, po assessed as reaction time after 30 mins by hot plate method. An outline of the steps:
(§2)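 Swiss mice (25–30 g, both sexes), 6 per group, given an oral aqueous suspension at 20 mg/kg. Reaction time on a hot plate was taken as the interval to hind-paw licking or jumping, with a 60 s cut-off. It was measured before dosing (0 min) and at 15, 30, 60 and 90 min after treatment. Mean of six animals.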
In general terms: Hot-plate and tail-flick tests time the reaction to a heat stimulus.

The test system of test [4] is Mus musculus. Nature of the test: Analgesic activity in Swiss albino mouse assessed as protection against acetic acid-induced writhing at 20 mg/kg, po after 2 hrs.
Test [5] relates to Mus musculus. Briefly: Analgesic activity in Swiss albino mouse assessed as protection against acetic acid-induced writhing at 20 mg/kg, po after 30 mins. An outline of the steps:
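Swiss mice (25–30 g, both sexes), fasted 16 h, 6 per group. Dosed orally at 20 mg/kg as an aqueous suspension; controls got distilled water. After 30 min, 0.7% aqueous acetic acid was given at 10 mL/kg. Writhes were counted for 20 min. % protection = (control mean − treated mean)/control mean × 100.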

Test [6] deals with Mus musculus. Briefly: Analgesic activity in Swiss albino mouse assessed as protection against acetic acid-induced writhing at 20 mg/kg, po after 1 hr.
Test [7] has as its system Mus musculus. Nature of the test: Analgesic activity in Swiss mouse at 20 mg/kg, po assessed as reaction time after 60 mins by hot plate method. An outline of the steps:
as §2

The subject of test [8] is Rattus norvegicus. Briefly: Antiinflammatory activity in Sprague-Dawley rat assessed as protection against carrageenan-induced paw edema at 20 mg/kg, po administered 1 hr before carrageenan challenge measured after 2 hrs. Put shortly: as §1
Test [9] deals with Mus musculus. Briefly: Analgesic activity in Swiss mouse at 20 mg/kg, po assessed as reaction time after 90 mins by hot plate method. Put shortly: as §2
Test [10] relates to Rattus norvegicus. Briefly: Antiinflammatory activity in Sprague-Dawley rat assessed as protection against carrageenan-induced paw edema at 20 mg/kg, po administered 1 hr before carrageenan challenge measured after 3 hrs. An outline of the steps: as §1

Regarding `O=c1cc(/N=C/c2ccncc2)nc2sc3nc4ccccc4nc3n12`, the Activity was 51.1% in the test with Mus musculus [1]; 51.1% with Rattus norvegicus [2]; 68.2% in the test on Mus musculus [4]; 60.2% in the test on Mus musculus [5]; 64.1% with Mus musculus [6]; 54.2% in the test with Rattus norvegicus [8]. For the same molecule, in the test on Rattus norvegicus [10], the Activity came to 33.4%. Also, the Time in the test on Mus musculus [3] was 9.66 s; with Mus musculus [7], 9.82 s; in the test with Mus musculus [9], 10.4 s.

In the case of `Nc1cc(=O)[nH]c(Sc2nc3ccccc3nc2Cl)n1`, the Activity in the test with Mus musculus [1] is given as 57.2%; with Rattus norvegicus [2], 58.8%; with Mus musculus [4], 75.4%; in the test with Mus musculus [5], 68%; with Mus musculus [6] it was 73%; with Rattus norvegicus [8] it was 58.3%. In addition, the Activity in the test on Rattus norvegicus [10] is 41.3%. Also, the Time in the test with Mus musculus [3] was 8.42 s; in the test with Mus musculus [7], 9.41 s; with Mus musculus [9], 10.7 s.

In the case of `Nc1cc(=O)n2c(n1)sc1nc3ccccc3nc12`, the Activity in the test on Mus musculus [1] was 46.3%; with Rattus norvegicus [2], 55.3%; in the test with Mus musculus [4], 73.3%; in the test with Mus musculus [5], 60.4%; with Mus musculus [6], 68%; in the test on Rattus norvegicus [8], 61%. The Activity with Rattus norvegicus [10] was 41.2%. Further, the figures for the Time in the test with Mus musculus [3], with Mus musculus [7] and in the test on Mus musculus [9] were 8.42 s, 9.41 s and 10.7 s, respectively.

For the molecule `O=c1c2cc3ccccc3nc2nc2sc3nc4ccccc4nc3n12`, the Activity is given as 35.2% in the test with Mus musculus [1]; 45.3% with Rattus norvegicus [2]; 47.8% in the test with Mus musculus [4]; 40.4% in the test on Mus musculus [5]; 46% in the test with Mus musculus [6]; 47.6% with Rattus norvegicus [8]. In the test on Rattus norvegicus [10], the Activity was 37.6%. In addition, the Time stood at 8.84 s with Mus musculus [3], 10.6 s in the test with Mus musculus [7] and 10.9 s in the test with Mus musculus [9].

Take `O=c1c2cc3c(nc2nc2sc4nc5ccccc5nc4n12)CCCC3`: the Activity is given as 34.7% with Mus musculus [1]; 38.8% in the test with Rattus norvegicus [2]; 45.1% with Mus musculus [4]; 42.2% in the test with Mus musculus [5]; 45% with Mus musculus [6]; 41.3% in the test on Rattus norvegicus [8]. Also, in the test with Rattus norvegicus [10], the Activity was 24.3%. For the same molecule, the Time in the test with Mus musculus [3] turned out to be 8.4 s; in the test on Mus musculus [7], 10.4 s; in the test on Mus musculus [9], 10.7 s.

Regarding `O=c1c2ccccc2[nH]c2nc3sc4nc5ccccc5nc4n3c(=O)c12`, the Activity in the test on Mus musculus [1] is given as 38.4%; with Rattus norvegicus [2] it was 40.2%; in the test with Mus musculus [4] it was 53.1%; in the test on Mus musculus [5], 42.5%; with Mus musculus [6] it was 49%; in the test with Rattus norvegicus [8], 41.5%. Further, the Activity in the test with Rattus norvegicus [10] is 30.1%. Further, the Time was 8.16 s in the test on Mus musculus [3], 9.78 s with Mus musculus [7] and 10.1 s in the test on Mus musculus [9].

Take `O=c1c2ccc(Cl)cc2[nH]c2nc3sc4nc5ccccc5nc4n3c(=O)c12`: the Activity turned out to be 38.3% in the test on Mus musculus [1]; 43.1% in the test on Rattus norvegicus [2]; 47.3% in the test with Mus musculus [4]; 40.5% in the test on Mus musculus [5]; 51% with Mus musculus [6]; 48% in the test on Rattus norvegicus [8]. The Activity in the test on Rattus norvegicus [10] came to 31.5%. Besides, the Time in the test on Mus musculus [3] amounted to 7.07 s; in the test on Mus musculus [7] it was 9.5 s; in the test on Mus musculus [9], 12.7 s.

For `Cc1nn(-c2ccccc2)c2nc3nc4sc5nc6ccccc6nc5n4c(=O)c3cc12`, the Activity with Mus musculus [1] is on record as 35.5%; in the test with Rattus norvegicus [2] it was 48.6%; with Mus musculus [4] it was 58.3%; in the test on Mus musculus [5], 45.7%; in the test on Mus musculus [6], 52%; in the test with Rattus norvegicus [8] it was 56.1%. In addition, the Activity in the test on Rattus norvegicus [10] was determined as 33.8%. Besides, the values for the Time with Mus musculus [3], with Mus musculus [7] and in the test on Mus musculus [9] were 7.55 s, 8.6 s and 12 s, respectively.

In the case of `Cc1cc(C)c2c(N)c3c(=O)n4c(nc3nc2n1)sc1nc2ccccc2nc14`, the Activity in the test on Mus musculus [1] is recorded as 60.3%; with Rattus norvegicus [2] it was 58.5%; in the test with Mus musculus [4] it was 76.2%; in the test on Mus musculus [5] it was 72.2%; in the test on Mus musculus [6] it was 75%; in the test with Rattus norvegicus [8], 60.4%. The Activity in the test on Rattus norvegicus [10] is given as 45.5%. In addition, the Time with Mus musculus [3] worked out at 10.1 s; in the test with Mus musculus [7], 10.7 s; with Mus musculus [9], 7.62 s.

As for `O=c1c2c(-c3ccccc3)c3c(nc2nc2sc4nc5ccccc5nc4n12)/C(=C\c1ccccc1)CCC3`, the Activity amounted to 38.6% in the test on Mus musculus [1]; 41.3% in the test with Rattus norvegicus [2]; 50.3% in the test with Mus musculus [4]; 42.4% in the test on Mus musculus [5]; 47% in the test on Mus musculus [6]; 43.8% in the test with Rattus norvegicus [8]. The Activity in the test on Rattus norvegicus [10] is listed as 31.9%. In addition, the Time in the test with Mus musculus [3] amounted to 7.51 s; in the test on Mus musculus [7], 8.86 s; in the test with Mus musculus [9], 10.4 s.

Regarding `O=c1c2c(-c3ccc(Cl)cc3)c3c(nc2nc2sc4nc5ccccc5nc4n12)/C(=C\c1ccc(Cl)cc1)CCC3`, the Activity with Mus musculus [1] stood at 36.3%; with Rattus norvegicus [2], 45.7%; in the test on Mus musculus [4] it was 55.6%; in the test with Mus musculus [5], 45%; with Mus musculus [6], 53%; in the test on Rattus norvegicus [8] it was 43.2%. In the test on Rattus norvegicus [10], the Activity came out at 38.2%. In addition, the Time was 8.61 s in the test with Mus musculus [3], 9.06 s with Mus musculus [7] and 9.22 s in the test on Mus musculus [9].

With `COc1ccc(/C=C2/CCCc3c2nc2nc4sc5nc6ccccc6nc5n4c(=O)c2c3-c2ccc(OC)cc2)cc1`, the Activity in the test with Mus musculus [1] came out at 38.6%; with Rattus norvegicus [2] it was 48%; in the test with Mus musculus [4], 56.5%; in the test with Mus musculus [5] it was 51.4%; with Mus musculus [6] it was 53%; in the test on Rattus norvegicus [8] it was 52.2%. Further, the Activity with Rattus norvegicus [10] was 40.1%. Further, the Time was 8.67 s with Mus musculus [3], 9.82 s in the test with Mus musculus [7] and 10.4 s in the test on Mus musculus [9].

Regarding `O=C([O-])Cc1ccccc1Nc1c(Cl)cccc1Cl.[Na+]` [DICLOFENAC SODIUM], the Activity was determined as 39% with Mus musculus [1]; 52.4% with Rattus norvegicus [2]; 62% in the test on Mus musculus [4]; 46% in the test with Mus musculus [5]; 55.2% in the test on Mus musculus [6]; 60.3% in the test with Rattus norvegicus [8]. In the test on Rattus norvegicus [10], the Activity worked out at 42%. Besides, the Time in the test with Mus musculus [3] came out at 10 s; with Mus musculus [7] it was 11.4 s; with Mus musculus [9], 13.2 s.
